From the EternaBench riboswitch data

System: MS2 coat protein
Experiment: apparent Kd, MS2 coat protein; higher = weaker binding; RNA-MaP array; FMN 200 µM where present
In short: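 Stalled E. coli RNA polymerase transcribed each design on Illumina sequencing-chip clusters. The clusters were titrated with SNAP-549-labelled MS2 coat protein, starting at 0.7 or 1.5 nM and doubling up to 3 µM, first without ligand and then with constant ligand, in 100 mM Tris-HCl pH 7.5, 80 mM KCl, 4 mM MgCl2, BSA, DTT, yeast tRNA and Tween-20. Green signal was normalised to red-channel RNA signal and to the control-cluster median Fmax. The apparent Kd is the median of filtered binding-curve fits made for each cluster.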

[1] = designed as: OFF switch for flavin mononucleotide, no ligand
[2] = ligand present: flavin mononucleotide, designed as: OFF switch for flavin mononucleotide
[3] = designed as: ON switch for flavin mononucleotide, no ligand
[4] = ligand present: flavin mononucleotide, designed as: ON switch for flavin mononucleotide

| Sequence | apparent Kd [1] [nM] | apparent Kd [2] [nM] | apparent Kd [3] [nM] | apparent Kd [4] [nM] |
| --- | --- | --- | --- | --- |
| AUACGGAGGGAGAAGGGCUAGGAGGUCCAGCUUAUGUGUGUUGCAACAUGAGGAUCACCCAUGUAGCAGGAUAUCCCUUGUACA | 42.9 | 231 | – | – |
| AAGGAGUCAGGAUAUGCUGCUCGUCACUUGCGUGAUGAGUAGCAGAAGGGACAUGAGGAUCACCCAUGUAAAGA | 51.2 | 61.4 | – | – |
| GCGCUUAUACAGAAGGCCAGAGACAUGAGGAUCACCCAUGUUAGAUGGUGGAGGAUAUGUGUUUUAUUACAGAUAGUUGAGCGC | – | – | 6.38 | 6.13 |
| GGAGCAAGUGUCAGGAUAUCGUGGUCGAUAGAUCACGAGAAGGGACAUGAGGAUCACCCAUGUGUCCUAGCUCC | 262 | 484 | – | – |
| AAUAAACACACAGGAUAUAGCAUCGUCGUUGCGAACUUAGCGACGUCGAUGCUAGAAGGGUGAAAACAUGAGGAUCACCCAUGU | – | – | 80.9 | 20.1 |
| GGUGCGUAUGUGAGGAUAUGCUGGUCCUUGGAUCAGCAGAAGGCACAUGAGGAUCACCCAUGUGGUGUCGUUCC | 397 | 29.3 | – | – |
| GCGACGGCGAAAGGAUAUCAAAAUCAACAGUGUUGAGAAGGUUCUCCGAGGGUCGCACAUGAGGAUCACCCAUGUCGCGAAUCU | – | – | 13.1 | 10.3 |
| GCGGAGAUACAGAAGGGAUAGGCCCUGGGCUAGUCAGGAUAUGUACGACGCAUCGUACAUGAGGAUCACCCAUGUAGCCGCUUG | – | – | 278 | 189 |
| AAACAUGUCCGAGGAUAUCUGGAAACAUUUUCAAGAGAAGGCGGACAUGAGGAUCACCCAUGUCUCUCCUCAUCAAAUCCAAGC | 8.2 | 44.9 | – | – |
| CGGGCGCCGAAGGGCGAAAGCCCACAUGAGGAUCACCCAUGUAGAAGGAGGGAAGAAACCAAAACCUAGGAUAUACAGGCGCCA | 8.43 | 10.5 | – | – |
| GCCAUCUCAUGAGGAUAUGCUCCCGUUUCGGGAGCAGAAGGCAUGUCAUAAGACAUGAGGAUCACCCAUGUAGUUAAGAUGGCA | – | – | 286 | 11.8 |
| CAAGGCGGUGAAGGAUAUACACGGGCGUUGCCAAACAUGAGGAUCACCCAUGUAGAAGGUCACCCUGAGAAGGCUUUAUGCCUA | 411 | 42.2 | – | – |
| GCCCAACAUGAGGAUCACCCAUGUAAGGAUAUUGGAUGUGUGUGGAAACAUAUAUAAACGAGAAGGUACAGGGC | 38.4 | 28.9 | – | – |
| CUAUUUAAGCAGAAGGCGUGGGAAAGAUUUACACGAGGAUAUGCGAUAACGGCGUAUGACAUGAGGAUCACCCAUGUACGUGCG | – | – | 7.22 | 4.47 |
| GACUCUAAGUUUGUCACUUAGAGAGAGGAUAUGGAAAACUUGACAUGAGGAUCACCCAUGUAUAAUCAGAAGGCUCGAGUACGA | – | – | 9.95 | 8.98 |
| ACAUACAUUCGAGGAUAUCGGUGAACAAAUUAACGAGAAGGCGAUAUAAUUUUUAAUCUUAUGAACAUGAGGAUCACCCAUGUA | – | – | 22.3 | 20.4 |
| UGUGUGUGGGCAGGAUAUGCAUGAAUAUAUAUGAUGUAGUAUGAUGUAACAUGAGGAUCACCCAUGUAGAAGGGCCGGUGUAUG | 133 | 133 | – | – |
| CCUAUACAUGAGGAUCACCCAUGUCAGGAUAUAGAAAGCCGCGGAAUAGGACACGGCACUAGAAGGGACUGGCU | 29.7 | 36.1 | – | – |
| AUUACCAGAGGAUAUGCGAGGGUGUACCUCCCACAGCGAAAACAUGAGGAUCACCCAUGUAGAAGGCUGAACAU | 56.7 | 46.3 | – | – |
| AUAAUUUUAUAUAUCAUUUUAAUCAGAAGGCAUAACAUGAGGAUCACCCAUGUAAAUUAUUGUUAUGAGGAUAUGAUUUGGUUA | 20.3 | 72.2 | – | – |
| AUCUAAGAAUUAAUUGUGACAGUGAGAAGGCUAUAGUAUGUGACCGACAUGAGGAUCACCCAUGUAGAGGAUAUCACUUGCUAC | 71.8 | 335 | – | – |
| UGUCGGAGCAGAGGAUAUUACAUGAGGAUCACCCAUGUAUGAACCAACAGCUGGAAACAGCAAUGUAAGAAGGCUGCUCCGACA | 10.4 | 131 | – | – |
| AGUGACUACGUAGGAUAUUAAUUCAUGGACUACAUGAGGAUCACCCAUGUUUAUUUAACAUCAGCUGAGAAGGACGUGGUCACA | – | – | 28.1 | 10.6 |
| GAACAGGGAGGAUAUACAGAUCCUCGUGCCUGCGGACCAAGACAUGAGGAUCACCCAUGUAGAAGGCCCGAAAA | 15.3 | 10.5 | – | – |
| GACACUAUGUUUGUCAGAUAGAGAGAGGAUAUGGCUCAUGAGACAUGAGGAUCACCCAUGUAUAAUCAGAAGGCUCGAGUACGA | – | – | 11.5 | 9.17 |
| UUUGCAUACCGAGGAUAUUCAUAUAAUAAAUAAACAUGAGGAUCACCCAUGUGGCGAAAGCCUAGGGAGAAGGCGGAAUGCUUU | – | – | 162 | 30.1 |
| AUGAGCUCGUCAGGAUAUACGUCACUGCGUCAGCAGUGUGGUAAGAUCACAUGAGGAUCACCCAUGUAGAAGGGACGAGCUGAU | 14.6 | 307 | – | – |
| CCGGAAAUGGAGGAUAUCGUAUCGGAUACGAUACGAGAAGGCUAUACAUGAGGAUCACCCAUGUGUCCUACCGG | 12.6 | 20.1 | – | – |

| Sequence | apparent Kd [1] [nM] | apparent Kd [2] [nM] | apparent Kd [3] [nM] | apparent Kd [4] [nM] |
| --- | --- | --- | --- | --- |
| AAAAAACAUGAGGAUCACCCAUGUGAGGAUAUCACUAGUCAGUCCUCAGAGUGAGUACUGAGAAGGCACAUAAA | 86.9 | 54.3 | – | – |
| GGAUAGGAUAGAGGAUAUACGUGCUAGAGAUACUAGCAAAAUUUCCUCACAUGAGGAUCACCCAUGUAGAAGGCUGUCCUAUCG | 10.6 | 193 | – | – |
| ACAUUUAAUACAGGAUAUGUAUGUAUACAAUAGAUUGGUUUUAUCACAUCAACAGAAGGGUAGAACAUGAGGAUCACCCAUGUA | – | – | 114 | 79.8 |
| CAGCCCUGAGGAUAUCCCUACUUGUACAUGAGGAUCACCCAUGUCCUCCUCCGGGCUUCGGGAGAAGGCAGGUCUC | 15.8 | – | – | – |
| UCAUGAAGGAUAGGAUAUGGACAUGAGGAUCACCCAUGUACAUGGGAAUGAAUACUGAAUUUGUACUAGAAGGGUUACAUAAAU | 56.4 | 37 | – | – |
| AAGAAAGAGCGAGGAUAUGCGAUAAAAUAAUAAGCAGAAGGUGCAUAACAUGAGGAUCACCCAUGUUGUUGUCAUGUCAAGAUU | 14.2 | 18.2 | – | – |
| AAUUCACAUGAGGAUCACCCAUGUCAGGAUAUGGUUUCACGUGUUUCGGUGCGUGAGGCCAGAAGGGACAGCUA | 58.4 | 87 | – | – |
| AACGAUCUAGGAUAUACAUGAGGAUCACCCAUGUAAGAGCCCAAACCAGGCUCCCUCUGUAGAAGGAGGUCAAA | – | 50.9 | – | – |
| GAGUGACAUGAGGAUCACCCAUGUGAGGAUAUCGGACGGACCAAGUUAACAUCCGCCGCGAGAAGGCACAUCGG | 114 | 31.1 | – | – |
| UUAAAUCAUGUAGGAUAUGCAUGGCGAAGCUACGCAGAAGGACAUGAGGAUCACCCAUGUUCUAGCUACCGGAUACGGUGGCAA | 21.5 | 87.4 | – | – |
| AAAGCUGAAGGAUAUACUUGGAAAAAAAAAAAAAAAAAAAAACAUGAGGAUCACCCAUGUAGAAGGUCAGAUAA | 48.2 | 39.8 | – | – |
| GGAUAGGACAGAGGAUAUACGGAUAGGAUCUACUAUCUUCUUCAAAUAACAUGAGGAUCACCCAUGUAGAAGGCUGUCCUAUCG | 16 | 31.9 | – | – |
| UCUGCCGCCGUGAGGAUAUGCCCGCGCGCCCGCGGGCAGAAGGCACAUGAGGAUCACCCAUGUCCCGCGGCUUU | 15.1 | 39.5 | – | – |
| AGGAGUAAAGGGAAUAACAUGAGGAUCACCCAUGUAUGGGAGAGAAGGCAGAUCGGAGGACGAUCUGAGGAUAUUUAAACUCUA | – | – | 72.5 | 16.8 |
| CCAUGGCAUGUAGGAUAUGUCUGACAAAGUCAGACAGAAGGACAUGAGGAUCACCCAUGUAAUGGAAAACCAAUAUAGCCAUGG | 7.62 | 11.3 | – | – |
| GCCAUCGUAUGAGGAUAUGGCACCGAAACGGUGCCAGAAGGCAUGUCUAUAGACAUGAGGAUCACCCAUGUGUUAUCGAUGGCA | – | – | 146 | 14.8 |
| CCACGUCACAUAUACAUGAGGAUCACCCAUGUCAAAAGACAUGAGGAUAUGGAUCCUAAUUGGAUCCAGAAGGCAUGGACGUGG | – | – | 757 | 50.8 |
| CUUUUGUGAGGAUAUUAGUAGUAAAUAAAUAAAAUUAUUACUGAGAAGGCACAUGAGGAUCACCCAUGUUCCUC | 32.5 | 405 | – | – |
| CAGCAAUGUGAGAAGGCUGCUCCGAUAAGGAGCAGAGGAUAUUACAUGAGGAUCACCCAUGUAUGAACCAAUAGCUGAAAUAAA | 6.01 | 28.3 | – | – |
| UUAUUUAUACAAGGAUAUCAAUUAUAUACACAUCCUACAUGAGGAUCACCCAUGUUUUAUUUUUUUGAGAAGGUGUAUUGUGGG | – | – | 92.3 | 109 |
| CCGAUACGAGGAUAUACAUGAGGAUCACCCAUGUAGUGGACCGAGCGUCGGUGUCUCAGUAGAAGGCGUUAAGA | 16.2 | 17.3 | – | – |
| AGUCGGAGCAGAGGAUAUACAUGAGGAUCACCCAUGUAAUAUGAUCUAGCCUGGAAACAGGCAAUGUAGAAGGCUGCUCCGACA | 90.3 | 709 | – | – |
| GGUUUUGUGUAAGGAUAUGCAUCACUGAGAAAUUUAGUGAGGAAGAUCACAUGAGGAUCACCCAUGUAGAAGGUACACAUGUGG | 57.9 | 89.2 | – | – |
| GGUUGGCGAGGAUAUACAUGAGGAUCACCCAUGUGAGAGAAAAAAGUGAGUAAGAAAAGUAGAAGGCGCUGACG | 40.1 | 302 | – | – |
| CGCAUCUCUUCAAUUCCUUCACAUGAGGAUCACCCAUGUAGGGAGGAUAUGCAAGCCUAUUGGCGGCAGAAGGCCCUGCAAUGG | 177 | 86.9 | – | – |
| GAUUGACGACAAUUACAUGAGGAUCACCCAUGUUGUAGGAUGCAGGAUAUGUGGUAUAUUAUUUAACAGAAGGGCAAUAAUUUU | – | – | 25.8 | 29.3 |
| AACGCAUGUGGAGGAUAUGCAGUUAACAUAAGCGCAGAAGGCCACAUGAGGAUCACCCAUGUCCGGCAUUAGCCGAUGUUGAUC | 509 | 114 | – | – |
